Bioassay records from PubChem BioAssay.
hiPSC survival: increases survival of single human iPS cells. 0.044% of 360,000 active. AID 602274. hiPSC single-cell survival, ATPlite luminescence; 100% = ROCK inhibitor wells, 0% = DMSO. survival enhancement, % at 20 µM; in the data active means survival enhancement above about 18%;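 further: cells exposed to compounds for 16 hours before the ATP read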
APJ agonist: agonists of human APJ apelin receptor; P35414; CHO-K1 APJ PathHunter beta-arrestin, luminescence; 0% DMSO wells, 100% apelin; activation, % at 20 µM; 0.11% of 330,000 active;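 active means activation more than six SD over the plate average, tested at 20 µM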
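assay system = CHO-K1 APJ beta-arrestin complementation cell line | input = cell density 1000 per well | dosing = compound 20 µM once, DMSO 1% | timing = compound 90 min 25 °C, reagent 1 h | measured by = luminescence from split beta-galactosidase complementation, Galacton Star/Emerald II substrate | read-out basis = APJ agonist activity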
CCR6 antag: antagonists of human CCR6 receptor; P51684; inhibition, % at 20 µM; CHO-K1 CCR6 PathHunter beta-arrestin, luminescence, CCL20-stimulated; 0.49% of 340,000 active;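 active means compounds whose inhibition of the agonist-driven luminescence signal at 20 µM reaches about 50%, limit read from the data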;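 further: cells stimulated with CCL20 at 14 nM final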
CXCR6 block: blocks human CXCR6 beta-arrestin recruitment; O00574; CHO-K1 PathHunter CXCR6 beta-arrestin, luminescence; inhibition, % at 20 µM; 0.36% of 360,000 active; in the data active means inhibition above about 34%, passing the limit was not always enough;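 further: antagonist mode with CXCL16 agonist at 10 nM final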
DAGLB inh: diacylglycerol lipase beta (human) inhibition; Q8NCG7; HEK293T DAGLB membrane lysate, EnzChek fluorogenic substrate; inhibition, % at 5.17 µM; 0.059% of 340,000 active; AID 504411; in the data active means inhibition above about 34%
Target sequence (Q8NCG7 whole entry, looked up): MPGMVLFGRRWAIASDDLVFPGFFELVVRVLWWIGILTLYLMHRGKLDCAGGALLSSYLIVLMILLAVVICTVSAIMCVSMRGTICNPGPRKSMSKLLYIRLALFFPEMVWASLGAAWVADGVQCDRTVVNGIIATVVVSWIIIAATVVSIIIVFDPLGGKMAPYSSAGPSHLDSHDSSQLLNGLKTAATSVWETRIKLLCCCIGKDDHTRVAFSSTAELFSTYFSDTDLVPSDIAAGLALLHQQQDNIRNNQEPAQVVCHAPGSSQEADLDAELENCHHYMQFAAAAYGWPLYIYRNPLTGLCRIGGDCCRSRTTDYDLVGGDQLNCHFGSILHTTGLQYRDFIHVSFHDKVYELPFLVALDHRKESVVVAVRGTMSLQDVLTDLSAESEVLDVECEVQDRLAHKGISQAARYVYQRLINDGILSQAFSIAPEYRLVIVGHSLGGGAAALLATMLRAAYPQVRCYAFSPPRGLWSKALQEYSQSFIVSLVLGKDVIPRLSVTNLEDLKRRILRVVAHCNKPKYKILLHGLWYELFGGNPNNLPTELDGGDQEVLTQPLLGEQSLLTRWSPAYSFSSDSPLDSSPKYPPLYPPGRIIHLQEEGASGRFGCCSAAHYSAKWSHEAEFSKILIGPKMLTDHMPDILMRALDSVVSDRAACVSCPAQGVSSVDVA
APJ antagonist: blocks the human apelin receptor APJ; P35414; CHO-K1 APJ beta-arrestin complementation, luminescence; inhibition, % at 20 µM; 0.32% of 330,000 active; AID 2521;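 active means inhibition above about 40% at 20 µM, limit read from the data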;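 further: cells challenged with 10 nM apelin-13 agonist together with compound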
Large screens that a line does not name were inactive. Rows were chosen to be rich in hits. Some 0.86% of all compounds tested hit in one or more screens of this group.

Cc1cc(F)ccc1S(=O)(=O)Nc1ccc(C(=O)N2CCCCC2)cc1	none
CC1C(c2ccccc2)N(C)C(c2ccccc2)C(C)C1(O)C#Cc1ccccc1 (stereo not drawn)	CCR6 antag 50
O=C(NNS(=O)(=O)c1ccc(F)cc1)C1CCN(Cc2cccc(F)c2)CC1	none
C(=N\Nc1nc(-c2ccccc2)cs1)/c1ccco1	APJ agonist 10.3
Cc1cc(S(=O)(=O)c2ccc(Cl)cc2)nc(S(=O)(=O)c2ccc(Cl)cc2)c1C#N	CXCR6 block 75 (no result: APJ agonist, CCR6 antag, APJ antagonist)
O=C(/C=C/c1cc(Br)ccc1O)c1ccco1	CCR6 antag 64
CC(=O)Nc1ccc(C=NNc2ccc([N+](=O)[O-])cc2S(=O)(=O)Nc2ccccc2C(=O)O)cc1	none
Cc1ccccc1N1C(=O)c2sc3nc4c(c(=O)n3c2C1=O)CCC4	none
C/C(CCC(C)C)=N\Nc1cc(C)c2ccccc2n1	CCR6 antag 55.7, APJ antagonist 42.8
Cc1ccc(C)c(NC(=O)CCN2CCCCC2)c1	none
CCOc1ccc(C(=O)NC(=S)Nc2ccc(N3CCC(C)CC3)cc2)cc1[N+](=O)[O-]	CCR6 antag 53 (no result: APJ agonist, APJ antagonist)
C(=N\Nc1nc2ccccc2s1)/c1ccccn1	CCR6 antag 76.9 (no result: hiPSC survival, CXCR6 block, DAGLB inh)
O=C(COC(=O)CCc1c[nH]c2ccccc12)NC(c1ccccc1)c1ccccc1	none
N/C(=N\OS(=O)(=O)c1ccc2ccccc2c1)c1cccnc1	none
Cc1ccc(O)c(N=Nc2nccs2)c1	CXCR6 block 52 (no result: CCR6 antag)
COc1ccc(-n2ncc3c2CC(C)(C)CC3NC(=O)c2ccnn2C)cc1 (stereo not drawn)	none
Cc1ccc(C(=O)OCC(=O)c2ccc(S(=O)(=O)N3CCCCC3)cc2)o1	CCR6 antag 52.7
O=C1NN(c2ccccc2)C(=O)/C1=C/c1ccc(-c2ccc(C(=O)O)cc2)o1	none
O=C(O)c1cc(C(=O)C2CC2)c[nH]1	hiPSC survival 23.2
O=C1CC(C(=O)Nc2ccc(Cl)cc2[N+](=O)[O-])C2(CCCCC2)O1 (stereo not drawn)	CCR6 antag 56.7
O=C(c1cc(COc2c(F)cccc2F)on1)N1CCc2ccccc2C1	none
Cc1nc2c(-c3ccccc3)c(C)[nH]n2c(=O)c1Cc1ccccc1	none (no result: DAGLB inh)
COc1ccc(NC(=O)COC(=O)c2cc([N+](=O)[O-])ccc2N2CCOCC2)cc1	CCR6 antag 113
C/C(Cl)=C\Cn1c(O)c(N=NC(N)=S)c2cc(Br)ccc21	CCR6 antag 55
COc1ccc(CCN2C(=O)CCC2(C)c2nnnn2-c2ccc3c(c2)OCCO3)cc1OC (stereo not drawn)	none (no result: APJ agonist, CCR6 antag, DAGLB inh, APJ antagonist)
CSCC[C@H](NC(=O)c1cccc(S(=O)(=O)N2CCN(C)CC2)c1)c1nc2ccccc2[nH]1	none
Cc1cccc2c1N(CCCOc1ccc(C(C)(C)C)cc1)C(=O)C2=O	CCR6 antag 51
O=C(C#Cc1ccccc1)c1cccc([N+](=O)[O-])c1	CCR6 antag 93.4, CXCR6 block 91.2
CN(C)CCCN(C(=O)CCc1ccccc1)c1nc2ccc(Br)cc2s1	CCR6 antag 53
CC1=C(C(=O)OC2CCCCCC2)C(c2ccc(C)o2)C2=C(CCCC2=O)N1 (stereo not drawn)	none
Cc1ccc(OCCn2c(NC(=O)c3ccco3)nc3ccccc32)cc1	CXCR6 block 39.2
Cc1ccccc1NC1=C/C(=N\S(=O)(=O)c2cccs2)c2ccccc2C1=O	CCR6 antag 56.1
NNc1nc(-c2ccccc2)c2cc(Br)ccc2n1	none
NC(=O)N/N=C/c1cn(-c2ccccc2)nc1-c1cccs1	none
CCOC(=O)C1(Cc2ccc(Cl)cc2)CCN(C(=O)CCc2cnccn2)CC1	CCR6 antag 62
Cc1cc(/C=N/n2c(COc3ccccc3C)nc3ccccc3c2=O)c(O)c([N+](=O)[O-])c1	CCR6 antag 58.5
O=C(NCC1CC1)c1ccc(-c2cn[nH]c2)c2ccoc12	hiPSC survival 43 (no result: APJ agonist, CCR6 antag, DAGLB inh, APJ antagonist)
C/C(=N\NC(=O)C1CCCN(S(=O)(=O)c2ccccc2)C1)c1ccccn1 (stereo not drawn)	CXCR6 block 40 (no result: CCR6 antag)
Cc1ccc(C(=O)CCS(=O)(=O)c2ccc(Br)cc2)cc1	none
O=C(c1ccccc1)N1CCN(c2ncnc3c2cnn3-c2ccccc2)CC1	none
Cc1cc(F)ccc1C(O)c1ncc(-c2ccc3ccccc3c2)[nH]1 (stereo not drawn)	none (no result: APJ agonist, CCR6 antag, DAGLB inh, APJ antagonist)
Cc1nc(NC(=O)CSc2nnnn2Cc2ccccc2)sc1C	CCR6 antag 86
CCSC1(SCC)N=C(N)C2(C#N)C(c3ccc(F)cc3)C12C#N (stereo not drawn)	CXCR6 block 67
O=C(N/N=C/c1cc([N+](=O)[O-])cc([N+](=O)[O-])c1O)C(O)(c1ccccc1)c1ccccc1	CXCR6 block 39.3
COC(=O)c1ccc(Cn2cc(C(F)(F)F)cc([N+](=O)[O-])c2=O)cc1	none
O=C(c1ccc(S(=O)(=O)N2CCCC2)cc1)N1CCCCC1	none
C/C(=N\NC(=S)Nc1ccc(F)cc1)c1ccc2c(c1)OCCO2	CCR6 antag 58
CC(=O)OCCCNc1cc(SCc2ccco2)c2nonc2c1[N+](=O)[O-]	CCR6 antag 55
Cc1nc2c(-c3ccc(Cl)cc3)c(C)[nH]n2c(=O)c1Cc1ccccc1	CXCR6 block 43.1
Cc1cc(C)nc(SC2=CS(=O)(=O)c3ccccc32)n1	none
CCCn1c(SCc2ccccc2)nc2c1c(=O)[nH]c(=O)n2C	hiPSC survival 32
CCCc1ccc(S(=O)(=O)N2CCN(C(=O)CN3C(=O)NC(C)(C4CC4)C3=O)CC2)cc1 (stereo not drawn)	none (no result: APJ agonist, CCR6 antag, APJ antagonist)
O=C(OCC(=O)c1ccc(S(=O)(=O)N2CCCC2)cc1)C1=COCCO1	CCR6 antag 53.2
N#Cc1c(N)nc(SCc2ccncc2)c(C#N)c1-c1cccs1	none
CCC(C(=O)OCC(=O)Nc1cc(Cl)ccc1Cl)c1ccccc1 (stereo not drawn)	APJ antagonist 42
CN1CCN(c2ccccc2NC(=O)c2ccc(Br)o2)CC1	none
Cc1cccc(N(C(=O)CNC(=O)c2cccs2)C(C(=O)NC2CCCC2)c2ccncc2)c1 (stereo not drawn)	none
CC1C/C(=C/c2ccncc2)C(=O)/C(=C/c2ccncc2)C1 (stereo not drawn)	hiPSC survival 52.7
C1CCN(c2nc3nonc3nc2N2CCCC2)C1	hiPSC survival 22.3
COC(=O)c1ccccc1-n1cccc1C(=O)NP(=O)(N1CCOCC1)N1CCOCC1	none
COc1ccc(C)cc1NC(=O)CN(C)S(=O)(=O)c1ccc2c(c1)CC(C)N2C(C)=O (stereo not drawn)	none
COc1ccc(C(=O)Nc2nc(-c3ccc([N+](=O)[O-])cc3)c(-c3ccc(OC)cc3)s2)cc1	CCR6 antag 61
